According to ChEMBL document CHEMBL5329221, “A covalent fragment-based strategy targeting a novel cysteine to inhibit activity of mutant EGFR kinase” (RSC Med Chem, 2023):
Calls of active or inactive are those of the source. The rule behind the calls is not given here.

Tests used:
[1] = target: Epidermal growth factor receptor (Homo sapiens, UniProt P00533, C797S/L858R/T790M); experiment: Inhibition of N-terminal His6-tagged human EGFR L858R/T790M/C797S mutant expressed in Sf9 cells assessed as decrease in substrate phosphorylation using Ulight-JAK1 peptide as substrate incubated for 1.5 hrs in presence of ATP by TR-FRET based LANCE Ultra kinase assay
In short: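 LANCE Ultra TR-FRET assay with 0.25 nM EGFR_TM, 1 µM ATP, 50 nM ULight-JAK1 peptide, 50 mM HEPES pH 7.5, 10 mM MgCl2, 5 mM MnCl2, 1 mM DTT, 0.015% Brij35, 5% DMSO, 1.5 h at 23°C. EDTA stop, Eu-anti-pTyr PT66, 1 h. Signal is the 665/620 nm ratio, normalised to no-protein controls. IC50 from a four-parameter fit, otherwise % inhibition at the top concentration.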

[2] = system: Epidermal growth factor receptor (Homo sapiens), P00533 [T790M,L858R,E865A,E866A,K867A]; experiment: Binding affinity to N-terminal His6-tagged human EGFR T790M/L858R/E865A/E866A/K867A mutant expressed in Sf9 cells at pH 7.4 assessed as covalent adduct formation incubated for 1 hrs by TOF-MS analysis
[3] = system: Epidermal growth factor receptor (Homo sapiens), P00533 [T790M,L858R,C797S,E865A,E866A,K867A]; experiment: Binding affinity to N-terminal His6-tagged human EGFR T790M/L858R/C797S/E865A/E866A/K867A mutant expressed in Sf9 cells at pH 7.4 assessed as covalent adduct formation incubated for 1 hrs by TOF-MS analysis
[4] = system: Epidermal growth factor receptor (Homo sapiens), P00533 [T790M,L858R,E865A,E866A,K867A]; experiment: Binding affinity to N-terminal His6-tagged human EGFR T790M/L858R/E865A/E866A/K867A mutant expressed in Sf9 cells at pH 7.4 assessed as covalent adduct formation preincubated with nazartinib followed by compound addition and measured after 1 hrs by TOF-MS analysis
[5] = target: Epidermal growth factor receptor (Homo sapiens) (UniProt P00533); experiment: Binding affinity to N-terminal twin Strep-tagged human wild type EGFR (694 to 1022 residues) expressed in Sf9 cells at pH 7.4 assessed as covalent adduct formation preincubated with maleimide followed by compound addition and measured after 1 hrs by TOF-MS analysis
[6] = system: Epidermal growth factor receptor (Homo sapiens), P00533 [L858R,T790M,C797S]; experiment: Inhibition of N-terminal His6-tagged human EGFR L858R/T790M/C797S mutant expressed in Sf9 cells assessed as decrease in substrate phosphorylation using Ulight-JAK1 peptide as substrate at 500 uMincubated for 1.5 hrs in presence of ATP by TR-FRET based LANCE Ultra kinase assay
[7] = system: Epidermal growth factor receptor (Homo sapiens), P00533 [T790M,L858R,C797S,E865A,E866A,K867A]; experiment: Binding affinity to N-terminal His6-tagged human EGFR T790M/L858R/C797S/E865A/E866A/K867A mutant expressed in Sf9 cells at pH 7.4 incubated for 1 hrs by TOF-MS analysis

Compound	IC50 [1]	Activity [2]	Activity [3]	Activity [4]	Activity [5]	inhibition [6]	Activity [7]
C=CC(=O)Nc1cc(-c2ccccc2)ccn1	32 µM						
C=CC(=O)Nc1cc(-c2cn(C)c3ccccc23)ccn1	9 µM						
C=CC(=O)Nc1cc(N(C)C)n2nc(C)cc2n1		Active	Active				
C=CC(=O)Nc1cccc2c1ncn2C		Active	Active				
C=CC(=O)Nc1ccc[nH]c1=O		Active	Active				
C=CC(=O)Nc1ccc2cccnc2c1		Active	Active	inactive	inactive		Active
C=CC(=O)Nc1cc2ccccn2n1		Active	Active	inactive	inactive		Active
C=CC(=O)Nc1ccc2c(C)n(C)nc2c1		Active	Active				

Further lines, results first:

IC50 [1]	Activity [2]	Activity [3]	Activity [4]	Activity [5]	inhibition [6]	Activity [7]	Compound
	Active	Active					C=CC(=O)Nc1cccc(O)c1
> 500 µM	Active	Active	inactive	inactive	52.3%	Active	C=CC(=O)Nc1ccccn1
	Active	Active					C=CC(=O)Nc1cccc(C(C)=O)c1
	Active	Active					C=CC(=O)Nc1cccc(NC(C)=O)n1
